Here are results for 15 compounds from ChEMBL document CHEMBL3608286, “Azaphilone and Diphenyl Ether Derivatives from a Gorgonian-Derived Strain of the Fungus Penicillium pinophilum” (J Nat Prod, 2015).

The test system of assay [1] is Amphibalanus amphitrite. The assay is described as follows: Antifouling activity against larval settlements of Balanus amphitrite Darwin cyprids. It counts as functional, organism-based. An outline of the steps: (§1)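 Barnacle cyprid larvae tested for inhibition of settlement, following a procedure from earlier literature. SeaNine 211 served as the positive control. EC50 was taken for settlement inhibition and LC50 for larval toxicity, with LC50/EC50 as the ratio.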

In the next assay the test system is HeLa. The assay is described as follows: Cytotoxicity against human HeLa cells by neutral red method. It counts as functional, cell-based. In short, it runs like this:
(§2)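 Human cancer cell lines (HeLa, Hep-2, RD) assayed by Neutral Red uptake, giving IC50. Adriamycin was the positive control.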

Assay [2] deals with Amphibalanus amphitrite. The assay is described as follows: Selectivity index, ratio of CC50 for Balanus amphitrite Darwin cyprids to EC50 for antifouling activity against larval settlements of Balanus amphitrite Darwin cyprids. An outline of the steps:
as §1

The next assay deals with RD. The assay is described as follows: Cytotoxicity against human RD cells by neutral red method. It counts as functional, cell-based. An outline of the steps:
as §2

The nature of assay [3]: Cytotoxicity against human Hep2 cells by neutral red method. The settings on record: HEp-2. It counts as functional, cell-based. An outline of the steps: as §2
[4] abbreviates: Amphibalanus amphitrite, Darwin, read-out: EC50.

In brackets after ≈: the same amount, converted by molar mass.

Consider `Cc1cc(O)cc(O)c1C(=O)O[C@]1(C)C(=O)C2=C(C=C(/C=C/C(=O)O)OC2)C[C@H]1O`, for which, in the assay on Amphibalanus amphitrite [1], the 50% effective concentration (EC50) entry is listed as “Not Active”.

As to `Cc1cc(O)cc(O)c1C(=O)O[C@]1(C)C(=O)C=C2C=C(/C=C/CO)OC[C@H]2[C@@H]1O`, in the assay on Amphibalanus amphitrite [1], the EC50 result is “Not Active”. `COc1c([C@@H](O)CC(C)C)ccc2c1C(=O)OCc1cc(CO)cc(O)c1O2` had an IC50 in the assay with HeLa of 6.1 µM. The “Ratio CC50/EC50” value in the assay on Amphibalanus amphitrite [2] is on record as >50. In addition, the EC50 in the assay on Amphibalanus amphitrite [1] (setting [4]) was found to be 6 mg/L (≈ 15.4 µM). `COc1c([C@@H](O)CC(C)(C)O)ccc2c1C(=O)OCc1cc(C)cc(O)c1O2`: in the assay with Amphibalanus amphitrite [2], the “Ratio CC50/EC50” value was >50. For the same compound, in the assay with Amphibalanus amphitrite [1] (setting [4]), the EC50 was determined as 20 mg/L (≈ 51.5 µM). Take `C/C=C/C1=CC2=CC(=O)[C@@](C)(OC(=O)c3c(C)cc(O)cc3O)C(=O)C2=CO1`: in the assay on Amphibalanus amphitrite [1], the half-maximal effective concentration (EC50) entry is given as “Not Active”. As to `C/C=C/C1=CC2=CC(=O)[C@@](C)(O)[C@@H](OC(=O)c3c(C)cc(O)cc3O)[C@@H]2CO1`, the EC50 result in the assay on Amphibalanus amphitrite [1] is “Not Active”. Consider `C/C=C/C1=CC2=CC(=O)[C@@](C)(O)[C@@H](OC(=O)c3c(C)cc(O)cc3O)C2=CO1`, for which, in the assay on Amphibalanus amphitrite [1], the EC50 entry is “Not Active”.

Regarding `Cc1cc(O)cc(O)c1C(=O)O[C@]1(C)C(=O)C=C2C=C(/C=C/C(=O)O)OC=C2C1=O`, the EC50 result in the assay with Amphibalanus amphitrite [1] is given as “Not Active”.

On to `COc1c([C@@H](O)CC(C)C)ccc2c1C(=O)OCc1cc(C)cc(O)c1O2` [PENICILLIDE], for which the IC50 in the assay with RD was 7.8 µM; in assay [3], 6.7 µM. The “Ratio CC50/EC50” value with Amphibalanus amphitrite [2] is reported as >50. Further, the EC50 in the assay with Amphibalanus amphitrite [1] (setting [4]) was determined as 2.6 mg/L (≈ 6.98 µM).

For the compound `Cc1cc(O)cc(O)c1C(=O)O[C@H]1[C@@H]2COC(/C=C/CO)=CC2=CC(=O)[C@@]1(C)O` [PINOPHILIN B], the EC50 entry in the assay on Amphibalanus amphitrite [1] is recorded as “Not Active”. In the case of `COc1cccc2c1C(=O)c1c(O)c3c(c(O)c1C2=O)C[C@@](O)(C(=O)CO)C[C@@H]3O[C@H]1C[C@H](N)[C@H](O)[C@H](C)O1` [DOXORUBICIN], the IC50 in the assay with RD is 2 µM; in assay [3], 1.5 µM. In the case of `Cc1cc(O)cc(O)c1C(=O)O[C@H]1[C@@H]2COC(CC(C)O)=CC2=CC(=O)[C@@]1(C)O` (some centres undefined), the EC50 result in the assay on Amphibalanus amphitrite [1] is recorded as “Not Active”. Same read-out and setting: to `Cc1cc(O)cc(O)c1C(=O)O[C@]1(C)C(=O)C=C2C=C(/C=C/CO)OC=C2C1=O` belongs “Not Active”. With `CCCCCCCCn1sc(Cl)c(Cl)c1=O`, in the assay on Amphibalanus amphitrite [2], the “Ratio CC50/EC50” value stood at 20.3. In the assay on Amphibalanus amphitrite [1] (setting [4]), the EC50 amounted to 1.2 mg/L (≈ 4.25 µM). As to `COc1c([C@H](CC(C)C)OC(C)=O)ccc2c1C(=O)OCc1cc(C)cc(O)c1O2`, the “Ratio CC50/EC50” value in the assay with Amphibalanus amphitrite [2] was >50. In addition, the EC50 in the assay on Amphibalanus amphitrite [1] (setting [4]) amounted to 10 mg/L (≈ 24.1 µM).

A word on the EC50: it is the concentration giving half of the maximal effect. As usually defined, the IC50 is the point on the concentration scale where inhibition reaches its midpoint. The low end stands for inhibition by little substance, the high end for a need for much substance.
